mIAP activ – activators of mouse IAP, primary screen, biochemical, luminescence, uHTS | intestinal alkaline phosphatase [Mus musculus] | activation factor at 10 µM | muIAP, CDP-Star luminescence, 30 min; hits give high values; 1 = vehicle-only enzyme signal, 0 = enzyme-free wells | 0.24% of 330,000 active;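 active = activation factor of at least 2 at 20 µM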
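System: Mouse IAP enzyme | Also added: CDP-Star substrate | Dosing: Compounds dispensed in DMSO | Schedule: 30 min enzyme-substrate-compound incubation at room temperature | Technique: Chemiluminescence readout | Control set: DMSO-only wells and no-enzyme negative control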
bIAP act – bovine intestinal alkaline phosphatase activators, primary screen, biochemical, bovine IAP, CDP-star luminescence | alkaline phosphatase, intestinal [Bos taurus] | purified bovine IAP, 30 min; hits give high values; fold of DMSO-control signal, blank-subtracted | activation factor at 20 µM | 0.17% of 200,000 active | AID 1016, 2008;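 active = activation factor of 2 or more at 20 µM, a signal rise over negative controls twice the positive control's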
hIAP act – human IAP activators, primary screen, biochemical, luminescence, uHTS | 0.16% of 330,000 active | Intestinal-type alkaline phosphatase (Homo sapiens), P09923 | activation factor at 10 µM | purified human IAP, CDP-Star luminescence, 30 min; hits give high values; 1 = vehicle-only enzyme, 0 = enzyme-free background;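 active = activation factor of the enzyme at least 2-fold when tested at 20 µM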
Target sequence (P09923 whole entry, looked up): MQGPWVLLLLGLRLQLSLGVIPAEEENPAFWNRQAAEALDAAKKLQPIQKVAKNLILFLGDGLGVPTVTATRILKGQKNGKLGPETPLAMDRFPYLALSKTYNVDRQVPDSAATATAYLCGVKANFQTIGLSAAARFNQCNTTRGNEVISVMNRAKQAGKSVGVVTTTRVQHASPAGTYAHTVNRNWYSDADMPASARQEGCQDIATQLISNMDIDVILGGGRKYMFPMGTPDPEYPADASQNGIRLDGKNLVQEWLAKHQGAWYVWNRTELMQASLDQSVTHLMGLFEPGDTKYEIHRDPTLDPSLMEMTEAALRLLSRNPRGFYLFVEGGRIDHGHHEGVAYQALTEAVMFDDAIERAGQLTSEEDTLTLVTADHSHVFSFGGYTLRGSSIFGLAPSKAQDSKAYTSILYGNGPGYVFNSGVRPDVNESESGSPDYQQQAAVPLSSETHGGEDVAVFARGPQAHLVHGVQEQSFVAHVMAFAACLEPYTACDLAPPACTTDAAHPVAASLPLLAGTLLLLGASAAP
mIAP inh – inhibitors of mouse IAP, primary screen, biochemical, luminescence, uHTS. intestinal alkaline phosphatase [Mus musculus]. purified mouse IAP, CDP-Star luminescence, 30 min. inhibition, % at 10 µM. 0.2% of 330,000 active. AID 2806, 2010;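 active = inhibition of at least 40% at 10 µM in the primary screen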
hIAP block – human IAP inhibitors, primary screen, biochemical, luminescence, uHTS; Intestinal-type alkaline phosphatase (Homo sapiens), P09923; purified IAP, CDP-Star luminescence, 30 min; inhibition, % at 10 µM; 0.12% of 330,000 active; AID 2544, 2010;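 active = inhibition reaching a set limit with compound at 10 µM in the primary screen, cut at about 35% in these data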
bIAP inh – bovine intestinal alkaline phosphatase inhibitors, primary screen, selectivity assay for TNAP inhibitor project, biochemical, bovine IAP, CDP-star luminescence. 190,000 tested, under 10 active. purified bovine IAP, 30 min. inhibition, % at 20 µM;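 active = over 50% inhibition of intestinal alkaline phosphatase at 20 µM in the single-dose screen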
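System: purified bovine intestinal alkaline phosphatase (IAP) enzyme; Input: IAP diluted 1/65,000,000 in the well; Measured by: CDP-star luminescence signal; Compound dosing: 20 µM single dose; Incubation: 30 min reaction at room temperature.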
mIAP inh conf – inhibitors of mouse IAP, confirmation, biochemical, luminescence, single concentration. shares compounds with mIAP inh. 4.7% of 11,000 active. inhibition, % at 10 µM. purified mouse IAP, CDP-Star luminescence, 30 min;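 active = inhibition of at least 40% at 10 µM in either of the two replicates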
Of the large screens only hits and unclear results are named; the others gave an inactive call (follow-up assays come after a bar, where shown). In the library only some 0.72% were active in any assay of this set; here they are far more common.

Oc1c(C=C2N=c3ccccc3=N2)sc(=S)n1-c1ccc(F)cc1	none | mIAP inh conf 38
S=C(NCCCc1ccccc1)Nc1ccccc1	none (no result: bIAP act, bIAP inh)
CCOC(=O)CN1C(=O)C(=O)N(Cc2c(F)cccc2Cl)C1=O	none (no result: bIAP act, bIAP inh)
O=C(COc1ccccc1C(=O)O)Nc1nc2ccc([N+](=O)[O-])cc2s1	none (no result: bIAP act, bIAP inh)
NS(=O)(=O)c1ccc(N=Nc2c(=O)[nH]n3c(=O)c4c([nH]c23)CCCC4)cc1	mIAP inh 47.8 (no result: bIAP inh) | mIAP inh conf 62.8
CC(=O)NN1C(=O)/C(=C\c2ccccc2)SC1=S	none
COc1cc(NC(=O)c2n[nH]c(=O)c3ccccc23)cc(OC)c1	none (no result: bIAP act, bIAP inh)
O=C(O)c1ccccc1-c1ccc(/C=c2\sc3nc4cc(Br)cnc4n3c2=O)o1	mIAP inh 78.2 | mIAP inh conf 74.6
Cc1ccc(C(=O)C2=C(O)C(=O)N(CC3CCCO3)C2c2ccccc2F)o1 (configuration not stated)	none (no result: bIAP act, bIAP inh)
CCOc1ccc(N(CC(=O)NCCSCc2ccccc2)S(=O)(=O)c2ccccc2)cc1	none (no result: bIAP act, bIAP inh)
COc1ccc(NC(=O)CCNS(=O)(=O)c2ccc3[nH]c(=O)oc3c2)cc1Cl	mIAP inh 44 (no result: bIAP act, bIAP inh) | mIAP inh conf 65
CC(=O)Nc1ccc(S(=O)(=O)Nc2nc3ccccc3nc2Nc2ccc(C(=O)O)c(O)c2)cc1	mIAP inh 41.9 (no result: bIAP act, bIAP inh) | mIAP inh conf 50.1
COc1ccc(/C=C(\CC(=O)O)c2nc3ccccc3o2)cc1	none
Cc1ccnc(Nc2nc(-c3ccc(O)c(O)c3)cs2)c1	none (no result: bIAP act, bIAP inh)
CC(C)(C)NC(=O)C(=O)NN=C1CCCCCC1	none
Cc1ccccc1NC(=S)NC(NC(=O)c1ccccc1C)C(Cl)(Cl)Cl (configuration not stated)	mIAP activ 2 | mIAP inh conf inactive
Cc1ccc(Nc2nc(-c3ccc(O)c(O)c3)cs2)nc1	mIAP inh 46 | mIAP inh conf 52
COc1cccc(CCNC(=O)CC2C(=O)NCCN2Cc2ccc(C)o2)c1 (configuration not stated)	none (no result: bIAP act, bIAP inh)
Cc1cc(OCC(=O)OCC(=O)NCc2cccs2)ccc1Cl	none (no result: bIAP act, bIAP inh)
Cn1nc([N+](=O)[O-])nc1S(C)(=O)=O	mIAP inh 44 | mIAP inh conf 59
CC(OC(=O)c1ccco1)C(=O)Nc1nc(-c2ccccc2)cs1 (configuration not stated)	none (no result: bIAP act, bIAP inh)
COc1ccc(N2C(=O)N3[C@H](c4cccc(C)c4)[C@@H]4C(=O)N(Cc5ccccc5)C(=O)[C@@H]4[C@]3(Cc3ccccc3)C2=O)cc1	none (no result: bIAP act, bIAP inh)
COc1cccc(CNc2nc3ccccc3n2C(C)C)c1O	none (no result: bIAP act, bIAP inh)
Cc1onc(-c2ccccc2)c1CNC(=O)Nc1ccc(C(F)(F)F)cc1	mIAP activ 4.06 (no result: bIAP act, bIAP inh) | mIAP inh conf inactive
Cc1ccc(NC(=O)C2CC(=O)n3c(nc4ccccc43)N2)cc1Cl (configuration not stated)	mIAP activ 3.6, bIAP act 2.4 | mIAP inh conf inactive
Cc1cccc(OCC(=O)Nc2ccncc2)c1C	none (no result: bIAP act, bIAP inh)
CCCc1cc(=O)oc2cc(C)cc(OCC(=O)Nc3cccnc3)c12	none (no result: bIAP act, bIAP inh)
COc1cccc(/C=C2/SC(=S)N(CC(=O)NNC(=O)c3ccccc3O)C2=O)c1	none (no result: bIAP act, bIAP inh)
CC1=C(C#N)C(=O)NC(=O)/C1=C/c1ccc(-c2ccc(S(N)(=O)=O)cc2)o1	mIAP inh 54 | mIAP inh conf 70
N=C1/C(=C\c2coc3ccc(O)cc3c2=O)C(=O)N=C2SC=CN12	mIAP inh 59 (no result: bIAP act, bIAP inh) | mIAP inh conf 64
COC(=O)c1ccccc1NCc1cc(=O)oc2cc(O)c(O)cc12	mIAP inh 44 (no result: bIAP act, bIAP inh) | mIAP inh conf 44
Cc1cc(C)cc(-n2ccnc2SCC(=O)O)c1	none
CC(C)n1c(NCc2nc3ccccc3n2C)nc2ccccc21	none
CCOC(=O)NNc1ccc2nonc2c1[N+](=O)[O-]	mIAP inh 43 (no result: bIAP act, bIAP inh) | mIAP inh conf 44
CCCCOCCCNC(=S)Nc1ccc(S(=O)(=O)N2CCOCC2)cc1	none (no result: bIAP act, bIAP inh)
Oc1ccc(Cl)cc1-c1cc(-c2ccco2)[nH]n1	mIAP inh 80 | mIAP inh conf 80
CCOc1ccccc1NC(=O)COC(=O)C1CC(=O)N(c2c(C)cccc2C)C1 (configuration not stated)	none (no result: bIAP act, bIAP inh)
N#C/C(=C/c1ccco1)C(N)=S	mIAP inh 47.0 (no result: bIAP act, bIAP inh) | mIAP inh conf 56.5
O=C(CC1C[C@H](C(=O)N2CCOCC2)[C@@]2(CCC3CCCC3)c3[nH]c4ccccc4c3CCN2C1=O)NCCC1=CCCCC1 (some centres not stated)	none (no result: bIAP act, bIAP inh)
CCn1c(CNc2nc3ccccc3n2C(C)C)nc2ccccc21	mIAP activ 2, bIAP act 3.1 | mIAP inh conf inactive
COc1cc(NC(=O)C2CCC(CNc3c(N4CCC(C)CC4)c(=O)c3=O)CC2)cc(OC)c1 (configuration not stated)	none
CCN1C(=O)/C(=C2\SC(=S)N(NC(=O)c3ccccc3O)C2=O)c2ccccc21	mIAP inh 51 (no result: bIAP act, bIAP inh) | mIAP inh conf 47
Cc1ccc(C)c(NS(=O)(=O)c2ccc3[nH]c(=O)oc3c2)c1	mIAP inh 84 | mIAP inh conf 89
Oc1cc2c(cc1O)[C@H]1c3ccc(O)c(O)c3OC[C@@]1(O)C2	mIAP inh 60 (no result: bIAP act, bIAP inh) | mIAP inh conf 53
CC(=O)Nc1ccc(NC(=O)C(C)OC(=O)CSc2ccc(Br)cc2C)cc1 (configuration not stated)	none (no result: bIAP act, bIAP inh)
Cc1cc(OCC(=O)Nc2cccc(S(=O)(=O)N3CCCC3)c2)ccc1Cl	none (no result: bIAP act, bIAP inh)
Cn1c(=O)[nH]c(=O)c2c1nc(NCCCO)n2Cc1ccc(F)cc1	none
S=C(NCc1ccc(Cl)cc1Cl)NC1CCCCC1	mIAP activ 5.4 | mIAP inh conf inactive
COc1ccc(NC(=O)c2cccnn2)cc1	none (no result: bIAP act, bIAP inh)
NNC(=S)Nc1ccc(S(=O)(=O)N2CCOCC2)cc1	none (no result: bIAP act, bIAP inh)
COc1cccc(NC(=O)Nc2ccc3c(c2)CCC3)c1	mIAP activ 4.4 (no result: bIAP act, bIAP inh) | mIAP inh conf inactive
Cc1cc(/C=C2\SC(=S)NC2=O)c(C)[nH]1	mIAP inh 70.4 | mIAP inh conf 87.1
Oc1ccc(Br)cc1-c1cc(-c2ccco2)[nH]n1	none
O=C(Nc1ccc(Cl)c(Cl)c1)Nc1cc(S(=O)(=O)N2CCOCC2)ccc1N1CCCC1	mIAP activ 3.12 | mIAP inh conf inactive
CC(C)C(NC(=O)c1ccccc1)C(=O)NC1CCCc2ccccc21 (configuration not stated)	none (no result: bIAP act, bIAP inh)

Screens as filed in PubChem BioAssay.
